≈ marks a conversion by molar mass, not a printed value.
Key:
[1] = cited from earlier work; for IC50, inhibition of oxidation of DPPH: from P. latifolia leaves
MCF-7 = assay: MTT antiproliferative; format: cell-based; settings: Homo sapiens, MCF7, read-out: Cytotoxicity (IC50 μM) MCF-7
MTT antiproliferative = format: cell-based; settings: human, MCF-10A cells (normal breast cell line)
[2] = DPPH radical scavenging activity assay; settings: 30 min, room temperature, ethanol
Method in brief: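 Test compound in absolute ethanol (2–100 μg mL−1; 40 μg mL−1 for screening), 1 mL mixed with 2 mL of freshly prepared DPPH (20 μg mL−1 in absolute ethanol). Incubated 30 min at room temperature in the dark, then absorbance read at 517 nm against an absolute ethanol blank. Ascorbic acid as positive control. % scavenging from blank versus sample absorbance; IC50 by nonlinear regression.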

MDA-MB-231 cells = assay: Wound-healing scratch; format: cell-based, human; settings: MDA-MB-231, 10 μM, HGF-induced, 24 h
Method in brief: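 MDA-MB-231 cells grown overnight to confluent monolayers, scratched with a pipette tip, washed twice with PBS, then fresh RPMI. Test compound (10 μM, from 10 mM DMSO stock; DMSO ≤0.1%) added in serum-free defined medium with […] HGF, in triplicate, for 24 h. Cells fixed and Giemsa-stained; wound width imaged at 0 and 24 h. % migration calculated relative to DMSO control.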

SMILES	IC50, inhibition of oxidation of DPPH [1]	IC50, DPPH radical scavenging [2]	also measured
COc1cc(C2Oc3c(OC)cc(C=CC=O)cc3C(O)C2O)ccc1O (centres unmarked) [4′-hydroxy-8,3′-dimethoxy-6-acroleinylflavan-3,4-diol]	22.5 µg/mL	–	–
CC(CO)c1cc2c(c(O)c1O)C1=CC(=O)CC(C)(C)C1(C)C=C2 (centres unmarked) [11,12,16-trihydroxy-2-oxo-5-methyl-10-demethyl-abieta-1,[10] and 6,8,11,13-pentene]	–	–	IC50 towards DPPH assay ([1]; from P. serratifolia): 20.4 ± 1.3 µg/mL (≈ 62.1 µM)
C[C@@H]1O[C@@H](O[C@@H]2[C@@H](O)[C@H](OCCc3ccc(O)c(O)c3)O[C@H](CO)[C@H]2OC(=O)/C=C/c2ccc(O)c(O)c2)[C@H](O)[C@H](O)[C@H]1O [Compound 5, verbascoside]	–	17.50 ± 1.3 µg/mL (≈ 28 µM)	IC50 (MCF-7): 10.5 ± 0.52 µM; IC50 at 48 h (MTT antiproliferative): 13.9 ± 0.69 µM
CC1(C)CC[C@]2(C(=O)O)CC[C@]3(C)C(=CC[C@@H]4[C@@]5(C)CC[C@H](O)C(C)(C)[C@@H]5CC[C@]43C)[C@@H]2C1 [Compound 10, oleanolic acid]	–	–	cell migration inhibition in wound-healing assay (MDA-MB-231 cells): suppressed
O=C1O[C@H]([C@@H](O)CO)C(O)=C1O [L-ascorbic acid, reference compound]	–	10 ± 0.3 µg/mL (≈ 56.8 µM)	–
O=C1C[C@@H](c2ccc(O)cc2)Oc2cc(O)cc(O)c21 [naringenin]	16.0 µg/mL	–	–

Source: publication PMC9050340 (RSC Advances, 2020)
